# From ChEMBL document CHEMBL4689842, “EUbOPEN Chemogenomics Library wave 1” (2021)
# System: U2OS
# Assay: Multiplex assay against U2OS
# Format: toxicity, cell-based
# Settings: human
# How it was run: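 Tubulin, mitochondrial-mass and membrane-permeability phenotypes are per cents of healthy-nucleus cells. Cells were gated by CellPathfinder machine learning into Hoechst high-intensity objects or normal cells, normal cells into healthy, pyknosed or fragmented nuclei, and pyknosed cells into mitotic or apoptotic. Before that, live cells stained at seeding with Hoechst33342, BioTracker Green Microtubule Cytoskeleton Dye, MitoTracker Red and Annexin V Alexa Fluor 680 were imaged on a CQ1 microscope at 37°C and 5% CO2 after compound addition.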
# [1] = 12 h, 1 µM, compound concentration 1 uM, replicate 1
# [2] = 12 h, 1 µM, compound concentration 1 uM, replicate 2
# [3] = 12 h, 10 µM, compound concentration 10 uM, replicate 1
# [4] = 12 h, 10 µM, compound concentration 10 uM, replicate 2
# [5] = 24 h, 1 µM, compound concentration 1 uM, replicate 1
# [6] = 24 h, 1 µM, compound concentration 1 uM, replicate 2
# [7] = 24 h, 10 µM, compound concentration 10 uM, replicate 1
# [8] = 24 h, 10 µM, compound concentration 10 uM, replicate 2
# [9] = 48 h, 1 µM, compound concentration 1 uM, replicate 1
# [10] = 48 h, 1 µM, compound concentration 1 uM, replicate 2
# [11] = 48 h, 10 µM, compound concentration 10 uM, replicate 1
# [12] = 48 h, 10 µM, compound concentration 10 uM, replicate 2
smiles,measurement,setting,value
C=CC(=O)Nc1cccc(Oc2nc(Nc3ccc(N4CCN(C)CC4)cc3OC)ncc2Cl)c1,Population Apoptotic (%),[1],67%
same,Population Fragmented Nuclei (%),[1],27%
same,Population Healthy Nuclei (%),[1],36%
same,Population Hoechst High Intensity Objects (%),[1],8%
same,Population Membrane Permeable-Phenotype (%),[1],17%
same,Population Mitochondria Different-Phenotype (%),[1],74%
same,Population Mitotic Cells (%),[1],32%
same,Population Normal (%),[1],92%
same,Population Pyknosed Nuclei (%),[1],36%
same,Population Tubulin-Different-Phenotype (%),[1],96%
same,Total Cell Count,[1],140
same,Population Apoptotic (%),[2],73%
same,Population Fragmented Nuclei (%),[2],32%
same,Population Healthy Nuclei (%),[2],26%
same,Population Hoechst High Intensity Objects (%),[2],13%
same,Population Membrane Permeable-Phenotype (%),[2],19%
same,Population Mitochondria Different-Phenotype (%),[2],80%
same,Population Mitotic Cells (%),[2],26%
same,Population Normal (%),[2],86%
same,Population Pyknosed Nuclei (%),[2],41%
same,Population Tubulin-Different-Phenotype (%),[2],100%
same,Total Cell Count,[2],107
same,Population Apoptotic (%),[3],58%
same,Population Fragmented Nuclei (%),[3],5%
same,Population Healthy Nuclei (%),[3],82%
same,Population Hoechst High Intensity Objects (%),[3],1%
same,Population Membrane Permeable-Phenotype (%),[3],35%
same,Population Mitochondria Different-Phenotype (%),[3],7%
same,Population Mitotic Cells (%),[3],41%
same,Population Normal (%),[3],98%
same,Population Pyknosed Nuclei (%),[3],12%
same,Population Tubulin-Different-Phenotype (%),[3],21%
same,Total Cell Count,[3],152
same,Population Apoptotic (%),[4],25%
same,Population Fragmented Nuclei (%),[4],16%
same,Population Healthy Nuclei (%),[4],79%
same,Population Hoechst High Intensity Objects (%),[4],13%
same,Population Membrane Permeable-Phenotype (%),[4],43%
same,Population Mitochondria Different-Phenotype (%),[4],16%
same,Population Mitotic Cells (%),[4],75%
same,Population Normal (%),[4],86%
same,Population Pyknosed Nuclei (%),[4],4%
same,Population Tubulin-Different-Phenotype (%),[4],22%
same,Total Cell Count,[4],113
same,Population Apoptotic (%),[5],91%
same,Population Fragmented Nuclei (%),[5],21%
same,Population Hoechst High Intensity Objects (%),[5],12%
same,Population Membrane Permeable-Phenotype (%),[5],70%
same,Population Mitochondria Different-Phenotype (%),[5],100%
same,Population Mitotic Cells (%),[5],8%
same,Population Normal (%),[5],87%
same,Population Pyknosed Nuclei (%),[5],61%
same,Total Cell Count,[5],160
same,Population Apoptotic (%),[6],92%
same,Population Fragmented Nuclei (%),[6],35%
same,Population Healthy Nuclei (%),[6],17%
same,Population Hoechst High Intensity Objects (%),[6],14%
same,Population Membrane Permeable-Phenotype (%),[6],93%
same,Population Mitochondria Different-Phenotype (%),[6],93%
same,Population Mitotic Cells (%),[6],7%
same,Population Normal (%),[6],85%
same,Population Pyknosed Nuclei (%),[6],47%
same,Population Tubulin-Different-Phenotype (%),[6],100%
same,Total Cell Count,[6],131
same,Population Apoptotic (%),[7],62%
same,Population Fragmented Nuclei (%),[7],5%
same,Population Healthy Nuclei (%),[7],89%
same,Population Hoechst High Intensity Objects (%),[7],3%
same,Population Membrane Permeable-Phenotype (%),[7],29%
same,Population Mitochondria Different-Phenotype (%),[7],9%
same,Population Mitotic Cells (%),[7],37%
same,Population Normal (%),[7],96%
same,Population Pyknosed Nuclei (%),[7],5%
same,Population Tubulin-Different-Phenotype (%),[7],18%
same,Total Cell Count,[7],182
same,Population Apoptotic (%),[8],66%
same,Population Fragmented Nuclei (%),[8],10%
same,Population Healthy Nuclei (%),[8],84%
same,Population Hoechst High Intensity Objects (%),[8],16%
same,Population Membrane Permeable-Phenotype (%),[8],27%
same,Population Mitochondria Different-Phenotype (%),[8],17%
same,Population Mitotic Cells (%),[8],33%
same,Population Normal (%),[8],83%
same,Population Tubulin-Different-Phenotype (%),[8],17%
same,Total Cell Count,[8],120
Cc1ccc(C)c(Oc2ccncc2C(=O)N2CCN(C3CC3)c3ccccc32)c1,Population Apoptotic (%),[1],53%
same,Population Fragmented Nuclei (%),[1],10%
same,Population Healthy Nuclei (%),[1],77%
same,Population Hoechst High Intensity Objects (%),[1],7%
same,Population Normal (%),[1],92%
same,Total Cell Count,[1],135
same,Population Apoptotic (%),[2],66%
same,Population Healthy Nuclei (%),[2],75%
same,Population Hoechst High Intensity Objects (%),[2],10%
same,Population Normal (%),[2],89%
same,Total Cell Count,[2],73
same,Population Apoptotic (%),[3],48%
same,Population Fragmented Nuclei (%),[3],15%
same,Population Healthy Nuclei (%),[3],61%
same,Population Hoechst High Intensity Objects (%),[3],6%
same,Population Mitotic Cells (%),[3],51%
same,Population Normal (%),[3],93%
same,Total Cell Count,[3],132
same,Population Apoptotic (%),[4],33%
same,Population Fragmented Nuclei (%),[4],6%
same,Population Healthy Nuclei (%),[4],72%
same,Population Hoechst High Intensity Objects (%),[4],3%
same,Population Normal (%),[4],96%
same,Total Cell Count,[4],59
same,Population Apoptotic (%),[5],47%
same,Population Fragmented Nuclei (%),[5],8%
same,Population Healthy Nuclei (%),[5],76%
same,Population Hoechst High Intensity Objects (%),[5],3%
same,Population Mitotic Cells (%),[5],52%
same,Population Normal (%),[5],96%
same,Total Cell Count,[5],137
same,Population Apoptotic (%),[6],42%
same,Population Fragmented Nuclei (%),[6],27%
same,Population Healthy Nuclei (%),[6],60%
same,Population Hoechst High Intensity Objects (%),[6],6%
same,Population Normal (%),[6],93%
same,Total Cell Count,[6],71
same,Population Apoptotic (%),[7],51%
same,Population Healthy Nuclei (%),[7],50%
same,Population Hoechst High Intensity Objects (%),[7],10%
same,Population Mitotic Cells (%),[7],48%
same,Population Normal (%),[7],89%
same,Total Cell Count,[7],152
same,Population Apoptotic (%),[8],53%
same,Population Healthy Nuclei (%),[8],66%
same,Population Hoechst High Intensity Objects (%),[8],7%
same,Population Normal (%),[8],92%
same,Total Cell Count,[8],65
same,Population Apoptotic (%),[9],46%
same,Population Fragmented Nuclei (%),[9],4%
same,Population Healthy Nuclei (%),[9],82%
same,Population Hoechst High Intensity Objects (%),[9],3%
same,Population Mitotic Cells (%),[9],53%
same,Population Normal (%),[9],96%
same,Total Cell Count,[9],139
same,Population Apoptotic (%),[10],36%
same,Population Fragmented Nuclei (%),[10],6%
same,Population Healthy Nuclei (%),[10],79%
same,Population Hoechst High Intensity Objects (%),[10],4%
same,Population Mitotic Cells (%),[10],63%
same,Population Normal (%),[10],95%
same,Total Cell Count,[10],69
same,Population Apoptotic (%),[11],61%
same,Population Fragmented Nuclei (%),[11],14%
same,Population Healthy Nuclei (%),[11],42%
same,Population Hoechst High Intensity Objects (%),[11],9%
same,Population Mitotic Cells (%),[11],38%
same,Population Normal (%),[11],90%
same,Total Cell Count,[11],213
same,Population Apoptotic (%),[12],33%
same,Population Fragmented Nuclei (%),[12],22%
same,Population Healthy Nuclei (%),[12],55%
same,Population Hoechst High Intensity Objects (%),[12],1%
same,Population Normal (%),[12],98%
same,Total Cell Count,[12],83
